Here are results for 4 compounds from PMC3143253 (Journal of molecular biology, 2011).

The conditions of data set [1]: cited from earlier work.
For data set [2], the system named is D/A-CaM (donor/acceptor-labeled CaM). In words: FRET measurements using D/A-CaM. The data set is classed as binding. Particulars: compared with CaMKII-derived peptide; calcium-containing buffer, pH 7.4.
The nature of another data set: Solubility. Type of data set: physicochemical.
In data set [3] the test system is 15N-labeled Ca^2+-loaded CaM. In words: 1H,15N-HSQC NMR titration of 15N-labeled CaM. Type of data set: binding. Particulars: Ca^2+-CaM, 310 K.
The target of data set [4] is CaM (I-CaM, IAEDANS-labeled CaM-K75C) (Homo sapiens, UniProt P0DP23, K76C). The experiment in a line: I-CaM fluorescence titration of water-soluble peptides. The data set is classed as binding. To be noted: 0.1 mM CaCl2 versus 0.3 mM EDTA.
Data set [5] has as its target T1, CaM (Homo sapiens, UniProt P0DP23). In words: Isothermal titration calorimetry. Type of data set: binding. To be noted: 10 mM MOPS, 2 mM CaCl2, 100 mM NaCl, pH 7.4, 30 °C. In general terms: Isothermal titration calorimetry measures the heat released or taken up as one component is titrated into another.
The target of data set [6] is T1, CaM. In words: CaM titration to TMR-CLS liposomes, TMR fluorescence. Type of data set: binding. To be noted: pH 7.4; for association with CaM in 15% POPS liposomes: 15% POPS / 85% POPC liposomes, absence and presence of calcium.
The next data set is described as follows: Collisional fluorescence. The data set is classed as binding. To be noted: pH 7.4.
The next data set concerns the target I-CaM (Homo sapiens, UniProt P0DP23, K76C). The experiment in a line: I-CaM titration to CLS liposomes, Trp315 to IAEDANS energy transfer. The data set is classed as binding. Summed up: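 Unlabelled CLS (30 nM) in liposomes was titrated with IAEDANS-labelled cysteine-mutant CaM. Its concentration came from IAEDANS absorbance. Buffer was 10 mM MOPS, 100 mM NaCl, pH 7.4, with 0.3 mM EDTA or 1 mM CaCl2, at 20 °C. Excitation was 295 nm, and Trp quenching was read at 333 nm. Spectra were averaged over 3 scans and corrected with empty liposomes. Kd came from a hyperbolic fit.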

Data set [7] has as its target T1, CaM. In words: Overall affinity of CaM for L-selectin cytoplasmic domain. Particulars: phosphatidylserine content mimics that in the inner leaflet of the cell plasma membrane. Type of data set: binding.
The nature of data set [8]: Far-UV CD spectroscopy in liposomes. To be noted: 1 mM MOPS, pH 7.4, 20 °C. The data set is classed as physicochemical. The gist of the method: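 CLS reconstituted into large unilamellar vesicles (extruded, 400-nm filter) at about 10 μM in 1 mM MOPS, pH 7.4. Far-UV spectra (190–260 nm) were taken in a 0.1-cm cuvette at 20 °C with 0.2 nm steps and 10 scans each, corrected against empty liposomes. CLS content was measured by Trp emission after dissolving in 2% SDS, against a standard curve.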

“Also recorded” adds a separate entry of the source. No end group written: not given here. *: point of attachment. X1 = CN(C)c1ccc2c(-c3ccc(N4C(=O)CC(*)C4=O)cc3C(=O)[O-])c3ccc(N(C)C)cc3[o+]c2c1

With `NCCCCCCNS(=O)(=O)c1cccc2c(Cl)cccc12` [W-7], the “membrane binding and surface potential” value in data set [1] is “directly bind to membrane and alter the electrostatic surface potential”.
For ARRLKKGKKSKRSMNDPY [ARR18], the “conformation of bound CaM” value in data set [2] is on record as “much more extended conformation”. Also, the “solubility in water / aqueous solutions” value in the data set “Solubility” is “soluble in water up to millimolar concentration”. Further, the CaM lobes bound entry in data set [3] (10 mM MOPS, 100 mM NaCl, 5 mM CaCl2, pH 6.3) was “binds to both the N- and C-lobes of Ca^2+-CaM”. Besides, the “nature of the binary complex” value in data set [3] (saturating concentrations of ARR18, pH 6.3) was “dynamic and exist as an ensemble of interconverting conformers”. For the same compound, the “effect of calcium on association with CaM” value in data set [4] is recorded as “calcium does not influence the association of CaM with ARR18”. Moreover, at CaM [5] (ARR18 316 μM in 10 μl increments into 27.6 μM CaM, one-site model), the “N (stoichiometry of binding)” value stood at 0.92±0.05. In addition, the “ΔH (enthalpy change per mole of ligand)” value on CaM [5] (ARR18 316 μM into 27.6 μM CaM, one-site model) is -0.77 ± 0.07 kcal/mol. The “ΔS (entropy change)” value on CaM [5] (derived from Ka and ΔH) is 21.7 cal/mol·K.
Take “KLDKSFSMIKEGDYNPLFIPVAVMVTAFSGLAFIIWLARRLKKGKKSKRC(X1)MNDPY [TMR-CLS]”: at CaM [6], the “association with CaM in 15% POPS liposomes” value is “does not bind”. Further, the “change in TMR fluorescence emission on addition of CaM” value on CaM [6] (15% POPS liposomes, up to 10 μM CaM, 10 mM MOPS, 100 mM NaCl, 1 mM EDTA or 0.1 mM CaCl2) is on record as “little change in TMR fluorescence emission”. In addition, the “effect of NaNO3 on TMR fluorescence (15% POPS versus POPC liposomes)” value in the data set “Collisional fluorescence” (150 mM NaI, increasing NaNO3, 10 mM MOPS, ex 542 nm, em 575 nm) was “quenched more significantly in 15% POPS liposomes compared to POPC liposomes”.
Consider “KLDKSFSMIKEGDYNPLFIPVAVMVTAFSGLAFIIWLARRLKKGKKSKRSMNDPY [CLS]”, for which the “association with CaM in 15% POPS liposomes” value on CaM [6] is “does not associate”. Moreover, the “solubility in water / aqueous solutions” value in “Solubility” was “not soluble in aqueous solutions”. In addition, on I-CaM (CLS in POPC liposomes, CaCl2 versus EDTA), the “effect of calcium on interaction with CaM” value was “independent of calcium ion”. Also, the “quenching of Trp315 fluorescence by I-CaM” value on I-CaM (unlabeled CLS in 15% POPS liposomes, pH 7.4) is given as “did not produce a significant quenching of Trp315 fluorescence”. Moreover, the “location of cytoplasmic domain relative to membrane surface” value in “Collisional fluorescence” (POPC liposomes with 0–15% POPS, 20 °C) is reported as “located closer to the surface of membranes that have higher concentrations of negatively charged lipids”. In addition, the “interaction with CaM (summary)” value at CaM [7] is “undetectable; also recorded: fails to bind”. Further, the “secondary structure by CD” value in data set [8] (POPC and 15% POPS liposomes, minima at 208 and 222 nm) is given as “characteristic of the α-helical secondary structure”. Moreover, the “α-helical content in 15% POPS versus POPC liposome” value in data set [8] (ellipticity at 222 nm) is listed as “less α-helical secondary structure in the 15% POPS liposome than in the POPC liposome”.
